# Data taken from ChEMBL document CHEMBL1795205, “The new 5- or 6-azapyrimidine and cyanuric acid derivatives of l-ascorbic acid bearing the free C-5 hydroxy or C-4 amino group at the ethylenic spacer: CD-spectral absolute configuration determination and biological activity evaluations” (Eur J Med Chem, 2011).
# How the values were obtained:
# MIA PaCa-2 [1] = experiment: Induction of cell cycle arrest in human MIAPaCa2 cells assessed as accumulation at G1 phase at 5 uM after 48 hrs by flow cytometry (reference value: 44.7 +/- 7.21%); type: functional
# MIA PaCa-2 [2] = experiment: Induction of cell cycle arrest in human MIAPaCa2 cells assessed as accumulation at S phase at 5 uM after 48 hrs by flow cytometry (reference value: 46 +/- 8.13%); type: functional
# SW-620 [3] = experiment: Induction of cell cycle arrest in human SW620 cells assessed as accumulation at subG1 phase at 5 uM after 24 hrs by flow cytometry (reference value: 0.37 +/- 0.36%); type: functional
# SW-620 [4] = experiment: Induction of cell cycle arrest in human SW620 cells assessed as accumulation at G1 phase at 1 uM after 48 hrs by flow cytometry (reference value: 46.6 +/- 4.88%); type: functional
# SW-620 [5] = experiment: Induction of cell cycle arrest in human SW620 cells assessed as accumulation at subG1 phase at 1 uM after 48 hrs by flow cytometry (reference value: 0.18 +/- 0.036%); type: functional
# SW-620 [6] = experiment: Induction of cell cycle arrest in human SW620 cells assessed as accumulation at G1 phase at 5 uM after 48 hrs by flow cytometry (reference value: 46.6 +/- 4.88%); type: functional
# SW-620 [7] = experiment: Induction of cell cycle arrest in human SW620 cells assessed as accumulation at G2/M phase at 5 uM after 48 hrs by flow cytometry (reference value: 11.9 +/- 2.33%); type: functional
# SW-620 [8] = experiment: Induction of cell cycle arrest in human SW620 cells assessed as accumulation at S phase at 5 uM after 48 hrs by flow cytometry (reference value: 41.7 +/- 2.47%); type: functional
# SW-620 [9] = experiment: Induction of cell cycle arrest in human SW620 cells assessed as accumulation at subG1 phase at 5 uM after 48 hrs by flow cytometry (reference value: 0.18 +/- 0.036%); type: functional
# HeLa [10] = experiment: Induction of cell cycle arrest in human HeLa cells assessed as accumulation at subG1 phase at 1 uM after 24 hrs by flow cytometry relative to control; type: functional
# Outline: (§1)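 Cells were seeded at 3×10⁵ per well in 6-well plates and treated after overnight incubation for 24 and 48 h. They were trypsinized, washed three times in PBS, fixed in cold ethanol and stored at −20 °C. Pellets were washed twice in PBS and treated with RNase A at 37 °C for 15 min, then stained with PI for 30 min in the dark. DNA content was measured by flow cytometry.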
# HeLa [11] = experiment: Induction of cell cycle arrest in human HeLa cells assessed as accumulation at subG1 phase at 5 uM after 24 hrs by flow cytometry relative to control; type: functional; outline: as §1
# HeLa [12] = experiment: Induction of cell cycle arrest in human HeLa cells assessed as accumulation at G1 phase at 1 uM after 48 hrs by flow cytometry relative to control; type: functional; outline: as §1
# HeLa [13] = experiment: Induction of cell cycle arrest in human HeLa cells assessed as accumulation at S phase at 1 uM after 48 hrs by flow cytometry relative to control; type: functional; outline: as §1
# HeLa [14] = experiment: Induction of cell cycle arrest in human HeLa cells assessed as accumulation at subG1 phase at 1 uM after 48 hrs by flow cytometry relative to control; type: functional; outline: as §1
# HeLa [15] = experiment: Induction of cell cycle arrest in human HeLa cells assessed as accumulation at G1 phase at 5 uM after 48 hrs by flow cytometry relative to control; type: functional; outline: as §1
# HeLa [16] = experiment: Induction of cell cycle arrest in human HeLa cells assessed as accumulation at G2/M phase at 5 uM after 48 hrs by flow cytometry relative to control; type: functional; outline: as §1
# HeLa [17] = experiment: Induction of cell cycle arrest in human HeLa cells assessed as accumulation at S phase at 5 uM after 48 hrs by flow cytometry relative to control; type: functional; outline: as §1
# SW-620 [18] = experiment: Cytostatic activity against human SW620 cells assessed as inhibition of cell proliferation after 72 hrs by MTT assay; type: functional, cell-based; details: SW-620, 72 h
# Outline: (§2)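 Monolayer cells grown in DMEM with 10% FBS were seeded on day 0 at 3000–6000 cells/well, set by each line's doubling time. Agents were added the next step in five 10-fold dilutions (0.01–100) for 72 h, with DMSO ≤0.1% and a solvent control. MTT absorbance was converted to percentage growth versus untreated wells on the same plate. Where all PGs exceeded 50, the top concentration was reported as ">". ANOVA/Tukey, p<0.05.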
# MIA PaCa-2 [19] = experiment: Cytostatic activity against human MIAPaCa2 cells assessed as inhibition of cell proliferation after 72 hrs by MTT assay; type: functional, cell-based; details: MIA PaCa-2, 72 h; outline: as §2
# MIA PaCa-2 [20] = experiment: Induction of cell cycle arrest in human MIAPaCa2 cells assessed as accumulation at subG1 phase at 1 uM after 24 hrs by flow cytometry (reference value: 0.32 +/- 0.009%); type: functional
# MIA PaCa-2 [21] = experiment: Induction of cell cycle arrest in human MIAPaCa2 cells assessed as accumulation at G1 phase at 5 uM after 24 hrs by flow cytometry (reference value: 55.4 +/- 0.01%); type: functional
# MIA PaCa-2 [22] = experiment: Induction of cell cycle arrest in human MIAPaCa2 cells assessed as accumulation at G2/M phase at 5 uM after 24 hrs by flow cytometry (reference value: 10.3 +/- 0.07%); type: functional
# MIA PaCa-2 [23] = experiment: Induction of cell cycle arrest in human MIAPaCa2 cells assessed as accumulation at S phase at 5 uM after 24 hrs by flow cytometry (reference value: 34.3 +/- 0.07%); type: functional
# MIA PaCa-2 [24] = experiment: Induction of cell cycle arrest in human MIAPaCa2 cells assessed as accumulation at G1 phase at 1 uM after 48 hrs by flow cytometry (reference value: 44.7 +/- 7.21%); type: functional
# MIA PaCa-2 [25] = experiment: Induction of cell cycle arrest in human MIAPaCa2 cells assessed as accumulation at G2/M phase at 1 uM after 48 hrs by flow cytometry (reference value: 9.35 +/- 0.92%); type: functional
structure (smiles),measurement,setting,value
Nc1ncn(C/C=C2\OC(=O)C(OCc3ccccc3)=C2OCc2ccccc2)c(=O)n1,Activity,MIA PaCa-2 [1],29%
same,Activity,MIA PaCa-2 [2],60.9%
same,Activity,SW-620 [3],0.2%
same,Activity,SW-620 [4],23.2%
same,Activity,SW-620 [5],0.05%
same,Activity,SW-620 [6],39.1%
same,Activity,SW-620 [7],9.2%
same,Activity,SW-620 [8],51.8%
same,Activity,SW-620 [9],0.21%
same,Activity,HeLa [10],0%
same,Activity,HeLa [11],0%
same,Activity,HeLa [12],20.1%
same,Activity,HeLa [13],65.6%
same,Activity,HeLa [14],0.02%
same,Activity,HeLa [15],23.9%
same,Activity,HeLa [16],13.9%
same,Activity,HeLa [17],62.3%
same,IC50,SW-620 [18],5.62 µM
same,IC50,MIA PaCa-2 [19],0.92 µM
same,Activity,MIA PaCa-2 [20],0.2%
same,Activity,MIA PaCa-2 [21],35.6%
same,Activity,MIA PaCa-2 [22],7.05%
same,Activity,MIA PaCa-2 [23],57.4%
same,Activity,MIA PaCa-2 [24],22.9%
same,Activity,MIA PaCa-2 [25],12.9%
